IC50, inhibition and Activity data for seven compounds are collected here from ChEMBL document CHEMBL1155578, “In vitro antiinflammatory effects of neolignan woorenosides from the rhizomes of Coptis japonica” (J Nat Prod, 2000).

Molecules are shown by their SMILES.

Assay [1] deals with RAW264.7. Briefly: Antiinflammatory activity against mouse RAW264.7 cells assessed as inhibition of LPS-induced TNFalpha production after 4 hrs by ELISA. Type of assay: functional, cell-based. Conditions: RAW264.7, 4 h. The gist of the method: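 Compounds were dissolved in vehicle (propylene glycol/ethanol/DMSO), kept at ≤0.1% final, and added with LPS (1 µg/mL) for 4 h. Supernatant TNF-α was measured by mouse TNF-α ELISA. Results are mean ± SEM of four observations in triplicate.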
(An ELISA detects its analyte on a solid surface through an enzyme-linked reagent.)

A short description of assay [2]: Inhibition of IL2-dependent mouse CTLL2 cell proliferation after 48 hrs by MTT assay. It is filed as functional, cell-based. Conditions: CTLL-2, 48 h. The gist of the method:
(§1)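 CTLL-2 cells were washed free of IL-2 and FBS, then resuspended at 5×10^5 cells/mL in growth medium without IL-2. They were incubated with compounds plus IL-2 (50 U/mL) for 48 h at 37 °C and 5% CO2. Proliferation was read by MTT assay. Results are mean ± SEM of four observations.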
Background: Tetrazolium dyes change colour on reduction, which living cells bring about.

In assay [3] the test system is RAW264.7. The experiment in a line: Antiinflammatory activity against mouse RAW264.7 assessed as inhibition of LPS-induced NO production after 24 hrs. Type of assay: functional, cell-based. The following applies: RAW264.7, 24 h. The gist of the method:
(§2)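 RAW264.7 cells were plated at 1×10^6 cells/mL and held 18 h. Compounds were then added with LPS (1 µg/mL) for lines 1 and 3, or IFN-γ (50 U/mL) for line 2, and incubated 24 h. Supernatant nitrite was measured with Griess reagent (10 min, room temperature) at OD550 against a sodium nitrite standard curve. Detection limit was 0.5 µM. Results are mean ± SEM of four observations run in triplicate.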

Assay [4] has as its system RAW264.7. The experiment in a line: Antiinflammatory activity against mouse RAW264.7 assessed as inhibition of IFN-gamma-induced NO production after 24 hrs. Type of assay: functional, cell-based. The following applies: RAW264.7, 24 h. The gist of the method: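 RAW264.7 mouse macrophages kept in RPMI 1640 with 10% FBS and antibiotics, 37 °C, 5% CO2. Cells pre-cultured 18 h at 1×10^6 cells/mL, then given graded compound concentrations plus IFN-γ (50 U/mL) for 24 h. Supernatant nitrite read by Griess reagent (10 min, room temperature) at OD550, quantified against a sodium nitrite standard curve. Mean ± SEM, four separate observations in triplicate.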

The subject of another assay is Splenocyte. The experiment in a line: Inhibition of Concanavalin A-stimulated cell proliferation in mouse splenocytes after 48 hrs by MTT assay. It is filed as functional, cell-based. The gist of the method: (§3)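 Splenocytes came from BALB/c male mice (eight weeks old); red cells were lysed with NH4Cl-Tris. Cells were cultured at 5×10^6 cells/mL with Con A (1 µg/mL) and compounds for 48 h. Results are mean ± SEM of four observations.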

Assay [5] relates to RAW264.7. The experiment in a line: Antiinflammatory activity against mouse RAW264.7 cells assessed as inhibition of LPS-induced TNFalpha production at 80 uM after 4 hrs by ELISA. It is filed as functional. Conditions: RAW264.7, 4 h. The gist of the method: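 RAW264.7 cells (2×10^6 cells/mL) were pre-incubated 18 h in RPMI 1640 with 10% FBS. Compounds were dissolved in vehicle (propylene glycol/ethanol/DMSO), kept at ≤0.1% final, and added with LPS (1 µg/mL) for 4 h. Supernatant TNF-α was measured by mouse TNF-α ELISA. Results are mean ± SEM of four observations in triplicate.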

Assay [6] is described as follows: Inhibition of IL2-dependent mouse CTLL2 cell proliferation at 80 uM after 48 hrs by MTT assay. The following applies: CTLL-2, 48 h. Type of assay: functional. The gist of the method: as §1
Assay [7] relates to RAW264.7. The experiment in a line: Antiinflammatory activity against mouse RAW264.7 cells assessed as inhibition of IFN-gamma-induced NO production at 20 uM after 24 hrs. It is filed as functional. Also noted: scale not given: the % may be the effect or the level left. The gist of the method:
as §2

Assay [8] deals with RAW264.7. Briefly: Antiinflammatory activity against mouse RAW264.7 cells assessed as inhibition of LPS-induced NO production at 80 uM after 24 hrs. Type of assay: functional. The following applies: RAW264.7, 24 h. The gist of the method: as §2
The nature of assay [9]: Antiinflammatory activity against mouse splenocytes assessed as inhibition of ConA-stimulated proliferation at 80 uM after 48 hrs by MTT assay. The following applies: Splenocyte. Type of assay: functional. The gist of the method: as §3
A further assay relates to SUP-T1. Briefly: Cytotoxicity against human Sup-T1 cells at 80 uM after 48 hrs by MTT assay. The following applies: SUP-T1, 48 h.

What is called IC50 is the midpoint of a concentration-inhibition curve. As for `CCCC(=O)Nc1ncnc2c1ncn2[C@@H]1O[C@@H]2COP(=O)(O)O[C@H]2[C@H]1OC(=O)CCC` [BUCLADESINE], the half-inhibitory concentration (IC50) in the assay with RAW264.7 [1] was determined as 28.9 µM; in assay [2] it was 576 µM.

Take `COC(=O)[C@@H](N)CCCNC(=N)N[N+](=O)[O-]` [L-NAME]: the half-maximal inhibitory concentration (IC50) with RAW264.7 [3] stood at 193 µM; with RAW264.7 [4], 116 µM.

With `N[C@H]1CONC1=O` [LEVCYCLOSERINE], 3.5 µM corresponded to half-maximal inhibition in the assay on Splenocyte (IC50).

In the case of `CC(=O)CCCCn1c(=O)c2c(ncn2C)n(C)c1=O` [PENTOXIFYLLINE], the IC50 with RAW264.7 [1] is 247 µM.

Turning to `C[C@]12C=CC(=O)C=C1CC[C@@H]1[C@@H]2[C@@H](O)C[C@@]2(C)[C@H]1CC[C@]2(O)C(=O)CO` [PREDNISOLONE], the concentration for half-maximal inhibition (IC50) with RAW264.7 [1] was determined as 25.4 µM.

Turning to `C/C(O)=C(\C#N)C(=O)Nc1ccc(C(F)(F)F)cc1` [TERIFLUNOMIDE], the IC50 was 6.7 µM with Splenocyte and 11.2 µM in [2].

As a reminder, the inhibition is the change of the read-out against control, counted positive when it falls. Regarding `COc1cc([C@@H]2Oc3c(OC)cc(/C=C/CO[C@@H]4O[C@H](CO)[C@@H](O)[C@H](O)[C@H]4O)cc3[C@H]2CO)cc(OC)c1OC` [WOORENOSIDE I], the inhibition at 80 µM with RAW264.7 [5] was 15.4%; in [6], -5.4%; in the assay on RAW264.7 [8] it was 34.7%; in [9], 24.8%; with SUP-T1, 32.1%. The Activity with RAW264.7 [7] was 8.5%.
